# Laboratory results taken from ChEMBL document CHEMBL3875169, “Synthesis, in vitro anticancer and antibacterial activities and in silico studies of new 4-substituted 1,2,3-triazole-coumarin hybrids” (Eur J Med Chem, 2016).
# What was measured:
# [1] = Growth inhibition of human HepG2 cells after 72 hrs by MTT assay; type: functional, cell-based; conditions: HepG2, 72 h
# How it was run: (§1)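 Monolayers in DMEM with 10% FBS, 2 mM L-glutamine and penicillin/streptomycin, 37 °C, 5% CO2; 5000 cells/well seeded day 0. Compounds added as five 10-fold dilutions (0.01–100 µM), DMSO ≤0.1%, for 72 h. MTT absorbance converted to percentage growth (NIH formulas); IC50 by linear regression between bracketing concentrations, highest concentration reported with ">" when not reached. Quadruplicate points, three experiments.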
# [2] = Growth inhibition of human A549 cells after 72 hrs by MTT assay; type: functional, cell-based; conditions: A549, 72 h; how it was run: as §1
# [3] = Growth inhibition of human CFPAC-1 cells after 72 hrs by MTT assay; type: functional, cell-based; conditions: CFPAC-1, 72 h; how it was run: as §1
# [4] = Induction of apoptosis in human HepG2 cells assessed as early apoptotic cells at 2 times antiproliferative IC50 after 48 hrs by Annexin-V FITC/propidium iodide staining based fluorescence microscopic method (reference value: 0.6%); type: functional
# [5] = Induction of apoptosis in human HepG2 cells assessed as secondary necrotic cells at 2 times antiproliferative IC50 after 48 hrs by Annexin-V FITC/propidium iodide staining based fluorescence microscopic method (reference value: 5.2%); type: functional
# [6] = Growth inhibition of human HeLa cells after 72 hrs by MTT assay; type: functional, cell-based; how it was run: as §1
# [7] = Growth inhibition of human SW620 cells after 72 hrs by MTT assay; type: functional, cell-based; conditions: SW-620, 72 h; how it was run: as §1
# [8] = Induction of apoptosis in human HepG2 cells assessed as late apoptotic cells at 2 times antiproliferative IC50 after 48 hrs by Annexin-V FITC/propidium iodide staining based fluorescence microscopic method (reference value: 0%); type: functional
# [9] = Induction of apoptosis in human HepG2 cells assessed as viable cells at 2 times antiproliferative IC50 after 48 hrs by Annexin-V FITC/propidium iodide staining based fluorescence microscopic method (reference value: 94.2%); type: functional
# HepG2 = experiment: Selectivity index, ratio of IC50 for […] cells to IC50 for human HepG2 cells; type: functional
smiles,measurement,setting,value
O=c1cc(Cn2cc(Cn3ccc4cc(I)ccc43)nn2)c2ccc(O)cc2o1,IC50,[1],8.57 µM
same,IC50,[2],28.6 µM
same,IC50,[3],29.9 µM
same,Activity,[4],5.8%
same,Activity,[5],0%
same,IC50,[6],14.2 µM
same,IC50,[7],34.3 µM
same,Activity,[8],9.2%
same,Activity,[9],85%
same,Ratio IC50,HepG2,3
